{"source": "ChEMBL document CHEMBL4334468", "about": "“Exploring Mitochondria-Mediated Intrinsic Apoptosis by New Phytochemical Entities: An Explicit Observation of Cytochrome c Dynamics on Lung and Melanoma Cancer Cells” (J Med Chem, 2019)", "key": {"A549 [1]": {"system": "A549", "assay": "Induction of morphological changes in human A549 cells at 20 uM by phase contrast microscopy", "format": "functional, cell-based"}, "A549 [2]": {"system": "A549", "assay": "Induction of DNA fragmentation in human A549 cells after 3 hrs by chemometec-DNA fragmentation assay relative to control", "format": "functional"}, "A549 [3]": {"system": "A549", "assay": "Cytotoxicity in human A549 cells assessed as reduction in cell proliferation at 0.001 to 100 uM incubated for 24 to 48 hrs by BrdU incorporation assay", "format": "functional, cell-based", "how_it_was_run": "(§1)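 BrdU incorporation assay read colorimetrically. Absorbance of the developed colour is proportional to the BrdU incorporated into cells, taken as a measure of proliferation.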"}, "[4]": {"assay": "Antioxidant activity assessed as hydroxyl radical scavenging activity at 1 to 1000 ug/ml incubated for 1 hr", "format": "functional"}, "A-375 [5]": {"system": "A-375", "assay": "Induction of apoptosis in human A375 cells assessed as cytochrome-c release after 4 to 12 hrs by spectrophotometry", "format": "functional, cell-based"}, "A549 [6]": {"system": "A549", "assay": "Induction of DNA damage in human A549 cells by SERS spectral analysis", "format": "functional, cell-based"}, "A549 [7]": {"system": "A549", "assay": "Cytotoxicity in human A549 cells assessed as reduction in cell viability incubated for 48 hrs by MTT assay", "format": "functional, cell-based", "conditions": "Homo sapiens, A549, 48 h; read-out: IC50", "how_it_was_run": "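MTT viability assay on A375 melanoma, A549 lung adenocarcinoma and WI-38 normal lung fibroblast cells after 24 and 48 h treatment. IC50 values are in µM, expressed as mean ± SD.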"}, "A549 [8]": {"system": "A549", "assay": "Induction of mitochondrial membrane potential changes in human A549 cells at 1 uM by JC1 staining based fluorimetry", "format": "functional, cell-based", "how_it_was_run": "(§2)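 Mitochondrial membrane potential was assessed with the ratiometric dye JC1. Depolarization appears as lower red and higher green fluorescence, and the red/green intensity ratio was quantified.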"}, "A549 [9]": {"system": "A549", "assay": "Induction of DNA fragmentation in human A549 cells after 4 hrs by agarose gel electrophoresis", "format": "functional, cell-based"}, "A-375 [10]": {"system": "A-375", "assay": "Induction of cell cycle arrest in human A375 cells assessed as accumulation at G2/M phase at 10 nM by propodium iodide staining based flow cytometric analysis", "format": "functional", "how_it_was_run": "(§3)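 DNA was stained with propidium iodide and analysed by flow cytometry. Histograms give the fraction of cells in G0/G1, S and G2/M phases.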"}, "A-375 [11]": {"system": "A-375", "assay": "Induction of apoptosis in human A375 cells assessed as cytochrome-c release after 6 to 8 hrs by Raman spectral imaging analysis", "format": "functional, cell-based"}, "A549 [12]": {"system": "A549", "assay": "Inhibition of colony formation in human A549 cells at 1 nM by crystal violet staining based assay", "format": "functional, cell-based"}, "A549 [13]": {"system": "A549", "assay": "Induction of intracellular ROS generation in human A549 cells at 1 uM by DCFDA dye based fluorescence assay relative to control", "format": "functional", "how_it_was_run": "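Intracellular ROS in A549 cells was measured with the DCFDA probe over 1-100 µM, with paclitaxel as positive control. Readout is fold change in fluorescence intensity relative to untreated control.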"}, "A-375 [14]": {"system": "A-375", "assay": "Induction of apoptosis in human A375 cells at 1 uM by APOP assay", "format": "functional, cell-based"}, "A549 [15]": {"system": "A549", "assay": "Induction of apoptosis related protein expression in human A549 cells assessed as increase in Bim expression at 20 uM incubated for 12 hrs by apoptosis antibody array", "format": "functional, cell-based"}, "A549 [16]": {"system": "A549", "assay": "Induction of apoptosis related protein expression in human A549 cells assessed as increase in p53 expression at 20 uM incubated for 12 hrs by apoptosis antibody array", "format": "functional, cell-based"}, "A-375 [17]": {"system": "A-375", "assay": "Antimetastatic activity in human A375 assessed as inhibition of cell migration rate at 1 nM incubated up to 24 hrs by scratch wound healing assay", "format": "functional, cell-based", "how_it_was_run": "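Scratch wound healing assay. The cell-free zone was followed over time up to 24 h, with untreated control wells as reference. Closure was quantified as migration rate.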"}, "A-375 [18]": {"system": "A-375", "assay": "Inhibition of colony formation in human A375 cells at 1 nM by crystal violet staining based assay", "format": "functional, cell-based"}, "A549 [19]": {"system": "A549", "assay": "Induction of apoptosis related protein expression in human A549 cells assessed as increase in Bad expression at 20 uM incubated for 12 hrs by apoptosis antibody array", "format": "functional, cell-based"}, "A549 [20]": {"system": "A549", "assay": "Induction of apoptosis related protein expression in human A549 cells assessed as increase in TNFalpha/beta expression at 20 uM incubated for 12 hrs by apoptosis antibody array", "format": "functional, cell-based"}, "A-375 [21]": {"system": "A-375", "assay": "Induction of mitochondrial membrane potential changes in human A375 cells at 1 uM by JC1 staining based fluorimetry", "format": "functional, cell-based", "how_it_was_run": "as §2"}, "A-375 [22]": {"system": "A-375", "assay": "Cytotoxicity in human A375 cells assessed as reduction in cell viability at 0.001 to 100 uM incubated for 24 to 48 hrs by LDH assay", "format": "functional, cell-based", "how_it_was_run": "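LDH released into the culture medium after plasma membrane damage was quantified and expressed as percentage cytotoxicity.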"}, "A549 [23]": {"system": "A549", "assay": "Induction of apoptosis in human A549 cells assessed as cytochrome-c release after 6 to 8 hrs by Raman spectral imaging analysis", "format": "functional, cell-based"}, "A549 [24]": {"system": "A549", "assay": "Suppression of cell number in human A549 cells at 20 uM by phase contrast microscopy", "format": "functional, cell-based"}, "A549 [25]": {"system": "A549", "assay": "Induction of apoptosis in human A549 cells assessed as cytochrome-c release after 4 to 12 hrs by spectrophotometry", "format": "functional, cell-based"}, "A-375 [26]": {"system": "A-375", "assay": "Cytotoxicity in human A375 cells assessed as reduction in cell proliferation at 0.001 to 100 uM incubated for 24 to 48 hrs by BrdU incorporation assay", "format": "functional, cell-based", "how_it_was_run": "as §1"}, "A-375 [27]": {"system": "A-375", "assay": "Induction of apoptosis in human A375 cells assessed as increase in caspase-8 levels at 1 uM incubated for 12 hrs by spectrofluorometry", "format": "functional, cell-based"}, "A549 [28]": {"system": "A549", "assay": "Induction of cell cycle arrest in human A549 cells assessed as accumulation at G2/M phase at 10 nM by propodium iodide staining based flow cytometric analysis (reference value: 7%)", "format": "functional", "how_it_was_run": "as §3"}, "A-375 [29]": {"system": "A-375", "assay": "Suppression of cell number in human A375 cells at 20 uM by phase contrast microscopy", "format": "functional, cell-based"}, "[30]": {"assay": "Antioxidant activity assessed as DPPH radical scavenging activity at 1 to 1000 ug/ml incubated for 30 mins by spectrophotometry", "format": "functional"}, "A549 [31]": {"system": "A549", "assay": "Induction of apoptosis in human A549 cells assessed as necrosis cells level at 1 uM incubated for 24 hrs by FITC-Annexin V staining based assay (reference value: 0.3%)", "format": "functional"}, "A549 [32]": {"system": "A549", "assay": "Antimetastatic activity in human A549 cells assessed as reduction in cell invasion at 10 nM by crystal violet staining based transwell chamber assay", "format": "functional", "how_it_was_run": "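Invasion was measured in a transwell chamber, with cells moving across Matrigel toward the lower chamber. Invaded cells were imaged and quantified against untreated control.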"}, "A549 [33]": {"system": "A549", "assay": "Induction of morphological changes in human A549 cells assessed as induction of membrane breakage, blebbing and leakage of intracellular components at 1 uM by atomic force microscopy", "format": "functional, cell-based"}, "A-375 [34]": {"system": "A-375", "assay": "Induction of DNA damage in human A375 cells after 4 hrs by Raman spectral imaging analysis", "format": "functional, cell-based"}, "A-375 [35]": {"system": "A-375", "assay": "Antimetastatic activity in human A375 cells assessed as reduction in cell migration at 10 nM by crystal violet staining based transwell chamber assay", "format": "functional", "how_it_was_run": "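Transwell chamber migration assay. Cells migrating to the lower side were imaged and quantified against untreated control.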"}, "A-375 [36]": {"system": "A-375", "assay": "Induction of morphological changes in human A375 cells at 20 uM by phase contrast microscopy", "format": "functional, cell-based"}, "A-375 [37]": {"system": "A-375", "assay": "Induction of apoptosis in human A375 cells at 1 uM by TUNEL assay", "format": "functional, cell-based"}, "A549 [38]": {"system": "A549", "assay": "Induction of apoptosis related protein expression in human A549 cells assessed as increase in Cyt-c expression at 20 uM incubated for 12 hrs by apoptosis antibody array", "format": "functional, cell-based"}}, "note": "Active and inactive are the calls of the source. No cut-off for these calls is given here.", "data": [{"molecule": "COc1cc(C2Oc3cc(-c4cc(=O)c5c(O)cc(O)cc5o4)ccc3OC2/C=C2\\C(=O)ON=C2c2ccc(Cl)cc2)ccc1O", "note": "(stereo not drawn)", "values": [{"measurement": "Activity", "setting": "A549 [1]", "result": "Active"}, {"measurement": "Activity", "setting": "A549 [2]", "result": 14.5, "unit": "%"}, {"measurement": "Activity", "setting": "A549 [3]", "result": "Active"}, {"measurement": "Activity", "setting": "[4]", "result": "Dose-dependent effect"}, {"measurement": "Activity", "setting": "A-375 [5]", "result": "Active"}, {"measurement": "Activity", "setting": "A549 [6]", "result": "Active"}, {"measurement": "IC50", "setting": "A549 [7]", "result": 1.2, "unit": "µM"}, {"measurement": "Activity", "setting": "A549 [8]", "result": "Active"}, {"measurement": "Activity", "setting": "A549 [9]", "result": "Active"}, {"measurement": "Activity", "setting": "A-375 [10]", "result": "Active"}, {"measurement": "Activity", "setting": "A-375 [11]", "result": "Active"}, {"measurement": "inhibition", "setting": "A549 [12]", "result": "Active"}, {"measurement": "fold change (FC)", "setting": "A549 [13]", "result": ">3"}, {"measurement": "Activity", "setting": "A-375 [14]", "result": "Active"}, {"measurement": "Activity", "setting": "A549 [15]", "result": "Active"}, {"measurement": "Activity", "setting": "A549 [16]", "result": "Active"}, {"measurement": "Activity", "setting": "A-375 [17]", "result": "Active"}, {"measurement": "inhibition", "setting": "A-375 [18]", "result": "Active"}, {"measurement": "Activity", "setting": "A549 [19]", "result": "Active"}, {"measurement": "Activity", "setting": "A549 [20]", "result": "Active"}, {"measurement": "Activity", "setting": "A-375 [21]", "result": "Active"}, {"measurement": "Activity", "setting": "A-375 [22]", "result": "Active"}, {"measurement": "Activity", "setting": "A549 [23]", "result": "Active"}, {"measurement": "Activity", "setting": "A549 [24]", "result": "Active"}, {"measurement": "Activity", "setting": "A549 [25]", "result": "Active"}, {"measurement": "Activity", "setting": "A-375 [26]", "result": "Active"}, {"measurement": "Activity", "setting": "A-375 [27]", "result": "inactive"}, {"measurement": "Activity", "setting": "A549 [28]", "result": 29, "unit": "%"}, {"measurement": "Activity", "setting": "A-375 [29]", "result": "Active"}, {"measurement": "Activity", "setting": "[30]", "result": "inactive"}, {"measurement": "Activity", "setting": "A549 [31]", "result": 13, "unit": "%"}, {"measurement": "Activity", "setting": "A549 [32]", "result": "Active"}, {"measurement": "Activity", "setting": "A549 [33]", "result": "Active"}, {"measurement": "Activity", "setting": "A-375 [34]", "result": "Active"}, {"measurement": "Activity", "setting": "A-375 [35]", "result": "Active"}, {"measurement": "Activity", "setting": "A-375 [36]", "result": "Active"}, {"measurement": "Activity", "setting": "A-375 [37]", "result": "Active"}, {"measurement": "Activity", "setting": "A549 [38]", "result": "inactive"}]}]}
